Experiments:
Type in all cases: protein assay
[1] = molecular target: Bcl-xL/BH3-interacting domain death agonist (Homo sapiens, UniProt Q07817); test: Inhibition of GST-tagged Bcl-xl/FITC-conjugated Bid interaction by fluorescence polarisation assay
Bcl-xL/BAX = Bcl-xL/BAX (Homo sapiens, UniProt Q07812+Q07817); test: Inhibition of GST-tagged Bcl-xl/FITC-conjugated Bax interaction by fluorescence polarisation assay
Bcl-xL/BAK = Bcl-xL/BAK (Homo sapiens, UniProt Q07817); test: Inhibition of GST-tagged […]/FITC-conjugated Bak interaction by fluorescence polarisation assay
Sequence of Bcl-xL/BAK (Q07817 whole entry): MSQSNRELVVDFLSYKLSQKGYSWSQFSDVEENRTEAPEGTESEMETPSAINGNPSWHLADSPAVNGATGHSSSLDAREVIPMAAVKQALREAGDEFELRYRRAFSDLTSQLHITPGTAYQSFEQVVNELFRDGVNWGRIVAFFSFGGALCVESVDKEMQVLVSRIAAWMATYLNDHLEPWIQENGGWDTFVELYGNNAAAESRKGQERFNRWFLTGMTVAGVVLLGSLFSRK
Sequence of Bcl-xL/BAK (Q16611 whole entry, further chain): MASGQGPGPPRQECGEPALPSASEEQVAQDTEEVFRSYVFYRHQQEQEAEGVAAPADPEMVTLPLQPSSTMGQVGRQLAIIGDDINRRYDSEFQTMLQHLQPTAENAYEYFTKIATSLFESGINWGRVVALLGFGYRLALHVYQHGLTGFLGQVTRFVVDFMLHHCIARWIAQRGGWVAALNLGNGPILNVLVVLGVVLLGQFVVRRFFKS

[2] = molecular target: Bcl-xL/Bcl-2-like protein 11 (Homo sapiens, UniProt Q07817); test: Inhibition of GST-tagged Bcl-xl/FITC-conjugated Bim interaction by fluorescence polarisation assay
Sequence of Bcl-xL/Bcl-2-like protein 11 (Q07817 whole entry): as the sequence (Q07817 whole entry) above
Sequence of Bcl-xL/Bcl-2-like protein 11 (O43521 whole entry, further chain): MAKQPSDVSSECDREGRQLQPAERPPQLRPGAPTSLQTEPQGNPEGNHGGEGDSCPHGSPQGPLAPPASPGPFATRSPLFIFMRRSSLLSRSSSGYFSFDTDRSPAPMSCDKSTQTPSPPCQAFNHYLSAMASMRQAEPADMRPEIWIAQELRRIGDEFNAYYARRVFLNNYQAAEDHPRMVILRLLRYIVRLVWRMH

[3] = molecular target: Bcl-xL/Bcl-2-binding component 3 (Homo sapiens, UniProt Q07817+Q9BXH1); test: Inhibition of GST-tagged Bcl-xl/FITC-conjugated PUMA interaction by fluorescence polarisation assay
Sequence of Bcl-xL/Bcl-2-binding component 3 (Q07817 whole entry): as the sequence (Q07817 whole entry) above
Sequence of Bcl-xL/Bcl-2-binding component 3 (Q9BXH1 whole entry): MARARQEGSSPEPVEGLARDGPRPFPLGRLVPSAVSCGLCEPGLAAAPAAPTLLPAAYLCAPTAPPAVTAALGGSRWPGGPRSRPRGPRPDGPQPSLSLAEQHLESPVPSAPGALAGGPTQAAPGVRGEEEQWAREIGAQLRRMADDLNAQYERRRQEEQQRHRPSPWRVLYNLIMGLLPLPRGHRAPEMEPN

[4] = molecular target: Apoptosis regulator BAX/Bcl-2-related protein A1 (Homo sapiens, UniProt Q07812+Q16548); test: Inhibition of GST-tagged Bfl-1/FITC-conjugated Bax interaction by fluorescence polarisation assay
Sequence of Apoptosis regulator BAX/Bcl-2-related protein A1 (Q07812 whole entry, the tested form may be a part): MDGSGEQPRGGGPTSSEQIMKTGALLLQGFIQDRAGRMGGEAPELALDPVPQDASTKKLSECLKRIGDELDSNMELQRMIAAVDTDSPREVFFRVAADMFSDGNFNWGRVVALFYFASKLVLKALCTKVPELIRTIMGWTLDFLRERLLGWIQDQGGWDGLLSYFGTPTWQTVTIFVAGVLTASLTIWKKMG
Sequence of Apoptosis regulator BAX/Bcl-2-related protein A1 (Q16548 whole entry, the tested form may be a part): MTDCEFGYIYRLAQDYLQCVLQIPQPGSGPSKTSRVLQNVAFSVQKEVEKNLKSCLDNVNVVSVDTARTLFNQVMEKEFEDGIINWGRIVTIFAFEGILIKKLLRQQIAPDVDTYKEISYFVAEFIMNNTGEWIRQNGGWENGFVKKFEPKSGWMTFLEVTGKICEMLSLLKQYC
Method in brief: (§1)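 Recombinant GST-fused anti-apoptotic protein (Bcl-xl, Bcl-2, Bfl-1 or Mcl-1, each lacking its C-terminal tail) at 100 nM, incubated in the dark with 15 nM N-terminally FITC-labelled BH3 peptide (Bak, Bax, Bid or Bim) and a range of compound concentrations. Fluorescence polarisation was read, and IC50 was derived from the concentration-response curve.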

[5] = molecular target: Apoptosis regulator BAX/Induced myeloid leukemia cell differentiation protein Mcl-1 (Homo sapiens, UniProt Q07812+Q07820); test: Inhibition of GST-tagged Mcl-1/FITC-conjugated Bax interaction by fluorescence polarisation assay; method in brief: as §1
Sequence of Apoptosis regulator BAX/Induced myeloid leukemia cell differentiation protein Mcl-1 (Q07820 whole entry): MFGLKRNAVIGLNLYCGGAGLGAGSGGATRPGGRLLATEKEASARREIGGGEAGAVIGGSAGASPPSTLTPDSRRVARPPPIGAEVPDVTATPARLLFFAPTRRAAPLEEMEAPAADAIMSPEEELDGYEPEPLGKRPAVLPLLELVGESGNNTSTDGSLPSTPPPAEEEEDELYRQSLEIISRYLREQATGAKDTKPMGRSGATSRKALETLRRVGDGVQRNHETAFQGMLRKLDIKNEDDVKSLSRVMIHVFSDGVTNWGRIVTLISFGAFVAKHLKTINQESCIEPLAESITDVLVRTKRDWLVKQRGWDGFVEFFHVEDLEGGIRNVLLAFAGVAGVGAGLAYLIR
Sequence of Apoptosis regulator BAX/Induced myeloid leukemia cell differentiation protein Mcl-1 (Q07812 whole entry): as the sequence (Q07812 whole entry, the tested form may be a part) above

[6] = molecular target: Apoptosis regulator BAX/Bcl-2 (Homo sapiens, UniProt P10415+Q07812); test: Inhibition of GST-tagged Bcl-2/FITC-conjugated Bax interaction by fluorescence polarisation assay; method in brief: as §1
Sequence of Apoptosis regulator BAX/Bcl-2 (P10415 whole entry): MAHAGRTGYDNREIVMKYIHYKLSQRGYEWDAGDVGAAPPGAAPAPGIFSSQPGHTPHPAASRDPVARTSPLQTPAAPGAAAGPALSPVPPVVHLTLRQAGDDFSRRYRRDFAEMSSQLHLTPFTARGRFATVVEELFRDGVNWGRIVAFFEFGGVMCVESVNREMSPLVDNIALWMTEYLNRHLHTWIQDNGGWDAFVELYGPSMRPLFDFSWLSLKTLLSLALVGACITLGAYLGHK
Sequence of Apoptosis regulator BAX/Bcl-2 (Q07812 whole entry): as the sequence (Q07812 whole entry, the tested form may be a part) above

Sequence of Bcl-xL/BAX (Q07817 whole entry): as the sequence (Q07817 whole entry) above
Sequence of Bcl-xL/BAX (Q07812 whole entry): as the sequence (Q07812 whole entry, the tested form may be a part) above
Sequence of Bcl-xL/BH3-interacting domain death agonist (Q07817 whole entry, the tested form may be a part): as the sequence (Q07817 whole entry) above
Sequence of Bcl-xL/BH3-interacting domain death agonist (P55957 whole entry, further chain, the tested form may be a part): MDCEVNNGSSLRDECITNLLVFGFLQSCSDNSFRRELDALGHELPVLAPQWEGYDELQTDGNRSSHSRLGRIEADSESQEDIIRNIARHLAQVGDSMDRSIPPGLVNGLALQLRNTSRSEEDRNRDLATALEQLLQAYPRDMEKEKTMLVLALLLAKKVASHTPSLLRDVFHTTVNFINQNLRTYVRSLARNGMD

| IC50 (Bcl-xL/BAX) [µM] | IC50 (Bcl-xL/BAK) [µM] | IC50 [2] [µM] | IC50 [3] [µM] | IC50 [4] [µM] | IC50 [5] [µM] | IC50 [6] [µM] | Compound | IC50 [1] [µM] |
| --- | --- | --- | --- | --- | --- | --- | --- | --- |
| > 1000 | > 1000 | 29 | > 1000 |  |  |  | COc1ccc2c(CC(C)C)cc(-c3cc4c(C(C)C)cccc4nc3OC)cc2n1 | > 1000 |
| 243 | 74 | 47 | 54 |  |  |  | CCOc1nc2ccccc2cc1-c1cc(C(C)C)c2cc(-c3cc(C(C)C)c4ccc(OC)nc4c3)c(OC)nc2c1 | 21 |
| 26 | 25 | 92.5 | 42 | 68 | 45.5 | 43 | CCC(C)c1cc(-c2cc3c(CC(C)C)cc(-c4cc5c(C(C)C)cccc5nc4OC)cc3nc2OC)cc2nc(OC)ccc12 (racemic) | 27 |
